Bioassay records: PubChem BioAssay, Sanford-Burnham Center for Chemical Genomics
The list is not random: actives were taken first. Their share in the collection is about 4.4%.
MPTP inh = permeability transition pore inhibition; isolated mouse mitochondria, Ca2+ swelling absorbance, 30 min; inhibition, % at 10 µM; hit rate 1.4% among 360,000; AID 602449;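 active means inhibition of 50% or more, scaled per plate between neutral and stimulator controls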;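 further: 0% = DMSO wells given calcium and 100% = 1 mM EGTA wells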
GRIN3A LBD mod = modulators (binders) of human NR3A ligand-binding domain; Tm shift relative to glycine control, % at 25 µM; AID 1259313; hit rate 2.5% among 340,000; NR3A LBD differential scanning fluorimetry, Tm shift; 0% = protein alone, 100% = glycine-bound protein;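 active means melting temperature shift of at least 10% of the positive control shift, at one fixed dose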
EBI2 antag = antagonists of human EBI2 receptor. P32249. EBI2 beta-arrestin recruitment, luminescence, 7a,25-OHC stimulated. inhibition, % at 5 µM. hit rate 0.81% among 360,000. AID 651636; in the data active means inhibition above about 38%;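 further: enzyme fragment complementation signal reports receptor beta-arrestin coupling in cells; 0% = agonist plus DMSO wells and 100% = wells without agonist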
Target sequence (P32249 whole entry, looked up, the tested form may be a part): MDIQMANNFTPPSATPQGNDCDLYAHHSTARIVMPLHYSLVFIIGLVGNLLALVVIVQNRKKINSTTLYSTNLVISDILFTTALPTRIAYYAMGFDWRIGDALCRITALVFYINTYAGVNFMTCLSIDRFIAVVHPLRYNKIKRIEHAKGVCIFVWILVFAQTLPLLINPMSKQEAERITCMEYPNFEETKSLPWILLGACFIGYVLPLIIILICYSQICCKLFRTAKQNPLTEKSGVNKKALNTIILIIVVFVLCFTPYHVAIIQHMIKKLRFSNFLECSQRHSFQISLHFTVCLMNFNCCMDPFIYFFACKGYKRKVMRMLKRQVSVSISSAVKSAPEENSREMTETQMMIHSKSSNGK
SENP1 FRET inh = inhibitors of human SENP1 SUMO protease catalytic domain. Q9P0U3. recombinant SENP1 catalytic domain, CyPet-SUMO1-YPet FRET cleavage. inhibition, % at 10 µM. hit rate 0.21% among 360,000. AID 624204;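 active means inhibition at least 30% at 10 µM, raw YFP signal under a set limit, fluorescence ratio 0.5 to 1.5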;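 further: 0% = enzyme with DMSO and 100% = no enzyme wells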
Target sequence (Q9P0U3 419-644 limits assumed): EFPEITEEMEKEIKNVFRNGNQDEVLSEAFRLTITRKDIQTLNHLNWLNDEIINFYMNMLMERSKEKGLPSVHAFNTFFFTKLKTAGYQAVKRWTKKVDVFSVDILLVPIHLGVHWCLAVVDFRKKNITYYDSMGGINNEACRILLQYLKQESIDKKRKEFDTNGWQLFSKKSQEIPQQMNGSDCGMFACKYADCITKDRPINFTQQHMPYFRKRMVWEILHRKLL
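material = recombinant human SENP1 catalytic domain, His6-tagged | quantity = 20 pM enzyme | reagent = 25 nM SUMO1 FRET substrate | compound dosing = 10 µM single point, 0.5% DMSO | timing = 50 min enzyme reaction, room temperature, light-protected | detection = FRET, CFP and YFP emission | control set = no-enzyme low, enzyme-DMSO high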
EBI2 antag conf = confirmation of human EBI2 receptor antagonists. inhibition, % at 5 µM. EBI2 beta-arrestin luminescence, 7a,25-OHC antagonism. shares compounds with EBI2 antag. hit rate 29% among 2,400;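 active means inhibition of at least 50%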
EBI2 agonist = activates EBI2, counter-screen for EBI2 antagonists | activation, % at 5 µM | shares compounds with EBI2 antag | EBI2-expressing cells, agonist mode, luminescence, 60 min; 0% vehicle, 100% 7α,25-dihydroxycholesterol control | 2,400 tested, under 10 active;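 active means activation of at least 50%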
bGal cs = beta-galactosidase inhibition counter-screen. shares compounds with EBI2 antag. purified beta-galactosidase, luminescent Galacton Star, 15 min. inhibition, % at 5 µM. hit rate 1% among 2,400. AID 652176;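 active means replicate-average signal at least 3 plate SD below neutral wells, shown as high inhibition, flagging enzyme-inhibiting false positives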;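 further: 0% = DMSO wells with enzyme and 100% = wells lacking enzyme; higher means stronger loss of beta-gal luminescence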
Active calls of the source: *.

How did Cc1ccc(C)c(N2CCN(C(=O)c3ccc4c(c3)c(C)c(C)n4C)CC2)c1 do in these assays?
MPTP inh: -1; GRIN3A LBD mod: -1; EBI2 antag: 73*; SENP1 FRET inh: -6; EBI2 antag conf: 58*; EBI2 agonist: 0; bGal cs: -10

What do the screens show for `O=C(COC(=O)/C=C/c1ccc(Cl)cc1)NCCN1C(=O)CSC1=O`?
MPTP inh: 1; GRIN3A LBD mod: 0; EBI2 antag: 46*; SENP1 FRET inh: 3; EBI2 antag conf: 46; EBI2 agonist: 4; bGal cs: 6

What do the screens show for `Cc1ccc(N(CCC(=O)O)S(=O)(=O)c2ccc(C)cc2)cc1`?
MPTP inh: 2; GRIN3A LBD mod: 1; EBI2 antag: -4; SENP1 FRET inh: 1

What do the screens show for `O=C(CSc1ccc(Cl)cc1)Nc1ccccc1N1CCN(C(=O)c2ccccc2)CC1`?
MPTP inh: 0; GRIN3A LBD mod: 0; EBI2 antag: 76*; SENP1 FRET inh: -1; EBI2 antag conf: 67*; EBI2 agonist: -1; bGal cs: 9

What do the screens show for `CN(C)Cc1cc(C(F)(F)F)ccc1C(O)(c1ccccc1)c1ccccc1`?
MPTP inh: 1; GRIN3A LBD mod: 0; EBI2 antag: -8; SENP1 FRET inh: 4

What do the screens show for `Cc1ccc(COc2ccc(/C=N/NC(=O)c3ccc(CN4CCOCC4)cc3)cc2)cc1`?
MPTP inh: 9; GRIN3A LBD mod: -5; EBI2 antag: 7; SENP1 FRET inh: 5

What do the screens show for `CCn1c(O)c(C=C2N=c3ccccc3=N2)sc1=S`?
MPTP inh: 0; GRIN3A LBD mod: 2; EBI2 antag: 4; SENP1 FRET inh: -2

What do the screens show for `CCOc1ccc(N2CC(C(=O)N3CCc4ccccc43)CC2=O)cc1` (centres undefined)?
MPTP inh: 1; GRIN3A LBD mod: -4; EBI2 antag: 5; SENP1 FRET inh: -2

How did COc1cc(C(=O)NCCc2c[nH]c3ccccc23)ccc1OCc1c(C)noc1C do in these assays?
MPTP inh: 1; GRIN3A LBD mod: -10; EBI2 antag: 61*; SENP1 FRET inh: -2; EBI2 antag conf: 49; EBI2 agonist: 0; bGal cs: -19

What do the screens show for `COc1ccc(C(=O)/C=C/c2ccc(OC(=O)c3cc(OC)c(OC)c(OC)c3)cc2)cc1`?
MPTP inh: 0; GRIN3A LBD mod: 2; EBI2 antag: 45*; SENP1 FRET inh: 3; EBI2 antag conf: 10; EBI2 agonist: 1; bGal cs: 8

Results for O=[N+]([O-])c1ccc(N2CCN(C(=S)NCc3ccc(Cl)cc3)CC2)cc1 ?
MPTP inh: 30; GRIN3A LBD mod: 8; EBI2 antag: 52*; SENP1 FRET inh: -18; EBI2 antag conf: 32; EBI2 agonist: 2; bGal cs: 9

Results for Cc1ccc(S(=O)(=O)NCCC(=O)Nc2nccs2)cc1 ?
MPTP inh: -3; GRIN3A LBD mod: 0; EBI2 antag: -26; SENP1 FRET inh: 3

How did O=C(NC(O)C(=O)c1ccccc1)c1ccc(F)cc1 (centres undefined) do in these assays?
MPTP inh: 0; GRIN3A LBD mod: 0; EBI2 antag: 9; SENP1 FRET inh: 2

How did COC(=O)c1cc(NC(=O)c2cc(-c3ccccc3Cl)oc2C(F)(F)F)ccc1N1CCOCC1 do in these assays?
MPTP inh: 24; GRIN3A LBD mod: 4; EBI2 antag: 11; SENP1 FRET inh: 2

Results for CCNC(=S)N1CCN(c2ccc([N+](=O)[O-])cc2)CC1 ?
MPTP inh: 1; GRIN3A LBD mod: 1; EBI2 antag: -11; SENP1 FRET inh: -5

How did Cc1ccccc1CN1CCN(S(=O)(=O)c2cccc3nsnc23)CC1 do in these assays?
MPTP inh: 0; GRIN3A LBD mod: 0; EBI2 antag: 8; SENP1 FRET inh: 1

How did CCOc1cc(CNc2ccccc2)cc(Br)c1OCc1ccc(F)cc1 do in these assays?
MPTP inh: 8; GRIN3A LBD mod: -5; EBI2 antag: 49*; SENP1 FRET inh: 1; EBI2 antag conf: 14; EBI2 agonist: 0; bGal cs: 3

How did COc1cccc(N2CCN(C(=O)c3ccc(Cl)c(S(=O)(=O)N4CCCCCC4)c3)CC2)c1 do in these assays?
MPTP inh: 0; EBI2 antag: -8; SENP1 FRET inh: 1

Results for N#Cc1ccc(C(=O)N2CCN(S(=O)(=O)c3ccc(Cl)s3)CC2)cc1 ?
MPTP inh: -2; GRIN3A LBD mod: 0; EBI2 antag: 56*; SENP1 FRET inh: 1; EBI2 antag conf: 31; EBI2 agonist: 0; bGal cs: 7

Results for COc1ccc(S(=O)(=O)N2CCC(C(=O)NCCc3c[nH]c4ccccc34)CC2)cc1 ?
MPTP inh: 1; GRIN3A LBD mod: -1; EBI2 antag: 45*; SENP1 FRET inh: -1; EBI2 antag conf: 18; EBI2 agonist: 0; bGal cs: 9

What do the screens show for `Cc1cc(C2=CC(=O)C[C@H](c3ccc(F)cc3)C2)ccc1F`?
MPTP inh: 2; EBI2 antag: 49*; SENP1 FRET inh: 1; EBI2 antag conf: 27; EBI2 agonist: 0; bGal cs: 6

What do the screens show for `COc1ccc(-c2cc(-c3nnc(COC(=O)c4ccc(O)cc4)o3)c3ccccc3n2)cc1OC`?
MPTP inh: 0; GRIN3A LBD mod: 15*; EBI2 antag: 46*; SENP1 FRET inh: -39; EBI2 antag conf: 8; EBI2 agonist: 4; bGal cs: 5

How did CN1/C(=C\C(=O)Nc2ccc(F)cc2)C(C)(C)c2ccccc21 do in these assays?
MPTP inh: 7; GRIN3A LBD mod: -6; EBI2 antag: 8; SENP1 FRET inh: 3

How did CC(=O)c1nn(-c2ccc(Br)cc2)cc1C(=O)c1ccccc1 do in these assays?
MPTP inh: 0; GRIN3A LBD mod: 0; EBI2 antag: 52*; SENP1 FRET inh: 1; EBI2 antag conf: 43; EBI2 agonist: 0; bGal cs: 8

Results for O=C(Nc1ccccc1C(=O)O)c1cc(S(=O)(=O)NCc2ccccc2)ccc1Cl ?
MPTP inh: 0; GRIN3A LBD mod: -12; EBI2 antag: -2; SENP1 FRET inh: 1

How did O=[N+]([O-])C1=CC=C2C(=NC3(CCCCC3)N2O)C1=NC1CCCCC1 do in these assays?
MPTP inh: 4; GRIN3A LBD mod: -1; EBI2 antag: 48*; SENP1 FRET inh: 4; EBI2 antag conf: 20; EBI2 agonist: 2; bGal cs: 3

How did Cn1cc(S(=O)(=O)N2CCCC(C(=O)O)C2)cn1 (centres undefined) do in these assays?
MPTP inh: 0; GRIN3A LBD mod: -1; EBI2 antag: 2; SENP1 FRET inh: 1

How did C[C@@H]1CN([C@H](C)CO)C(=O)c2cc(NC(=O)Nc3ccc(F)cc3)ccc2O[C@H]1CN(C)C(=O)Nc1ccc(C(F)(F)F)cc1 do in these assays?
MPTP inh: 2; GRIN3A LBD mod: 9; EBI2 antag: -1; SENP1 FRET inh: 2
